Source: ChEMBL document CHEMBL1148285, “Pyridinium cationic lipids in gene delivery: a structure-activity correlation study” (J Med Chem, 2004)

Each molecule was assayed on NCI-H23 (assay: Transfection efficiency in NCI-H23 lung cancer cell line was determined.). Settings: Homo sapiens.
Type: functional, cell-based
How it was run: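 Cationic lipid/cholesterol 1:1 liposomes hydrated in PBS and bath-sonicated (twice 15 min, 65–68 °C; DOTAP/Chol at 37 °C). Lipoplexes with pGL3 (SV40-luciferase) at 2:1 charge ratio, 30 min at 22 °C in Optimem. NCI-H23 cells in RPMI 1640/10% FBS, 20 000 cells/well seeded 24 h before. Exposed 1 h, then medium added for 24 h. Lysate luciferase measured by luminometer, protein by BCA. Triplicate or quadruplicate, mean ± 1 SD.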
`CCCCCCCCCCCCCC(=O)OCC(COC(=O)CCCCCCCCCCCCC)[n+]1c(C)cc(C)cc1C` was tested, and the Activity was “A”. In the case of `CCCCCCCCCCCC(=O)Oc1ccc(CC[n+]2c(C)cc(C)cc2C)cc1OC(=O)CCCCCCCCCCC`, the Activity is reported as “A”. For `CCCCCCCCCCCCCC(=O)Oc1ccc(CC[n+]2c(C)cc(C)cc2C)cc1OC(=O)CCCCCCCCCCCCC`, the Activity was “A”. For `CCCCCCCCCCCCCCCCCC(=O)Oc1ccc(CC[n+]2c(C)cc(C)cc2C)cc1OC(=O)CCCCCCCCCCCCCCCCC`, the Activity was “A”. In the case of `CCCCCCCCCCCCCCCC(=O)Oc1ccc(CC[n+]2c(C)cc(C)cc2C)cc1OC(=O)CCCCCCCCCCCCCCC`, the Activity is reported as “A”. For `CCCCCCCC(=O)Oc1ccc(CC[n+]2c(C)cc(C)cc2C)cc1OC(=O)CCCCCCC`, the Activity was “A”. In the case of `CCCCCCCCCCCCCCCC(=O)OCC(COC(=O)CCCCCCCCCCCCCCC)[n+]1c(C)cc(C)cc1C`, the Activity is reported as “A”. With `CCCCCCCCCC(=O)Oc1ccc(CC[n+]2c(C)cc(C)cc2C)cc1OC(=O)CCCCCCCCC` the Activity was “A”. `CCCCCCCCCCCCCCCCCC(=O)OCC(COC(=O)CCCCCCCCCCCCCCCCC)[n+]1c(C)cc(C)cc1C` was tested, and the Activity was “A”. `CCCCCCCCCCCC(=O)OCC(COC(=O)CCCCCCCCCCC)[n+]1c(C)cc(C)cc1C` was tested, and the Activity was “A”.
